Many of the other results were omitted from the sample, so hits are more common in it than they were.
PTEN del growth – suppresses growth of cells with PTEN deletion; HCT116 PTEN-null viability, CellTiter-Glo, 60 h; stronger effect = lower value; viability, % at 10 µM; 140,000 compounds, 1.2% hits; AID 827;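 active means viability at or below a set limit, 4 SD under the median of all tested compounds, cut at about 3.7% in these data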;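 further: PTEN knockout HCT116 line with beta catenin targeted HCT116 as companion control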
HCT116 bCat-KO – beta-catenin-lacking colon tumor cell growth suppression. HCT116 beta-catenin knockout viability, CellTiter-Glo, 60 h; stronger effect = lower value. viability, % at 10 µM. 140,000 compounds, 1.5% hits;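 active means viability at or under a set limit, the compound median less 4 SD, cut at about 6% in these data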;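 further: 0% = Hyamine 1622 control at 20 µM and 100% = untreated cell control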
Lung fibro prol – blocks proliferation of human lung fibroblasts | LL 47 human lung fibroblast viability, ATP luminescence; stronger effect = lower value | viability, % at 10 µM | 85,000 compounds, 1.1% hits | AID 719;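 active means viability at or below 50% in the single dose screen; inactive means viability above 50%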;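 further: compound exposure lasted 72 h before the ATP readout; 100% = median luminescence of untreated cell-only wells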
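Material: Human LL 47 lung fibroblast cells | Input: 1,150 cells/well | Buffer or medium: IMEM plus 15% FBS | Compound dosing: 0.1% DMSO in all compound wells | Times: Overnight cell rest, 72 h compound treatment at 37 °C | Signal: CellTiter-Glo luminescence measuring cellular ATP | Measure: % viability versus median cells-only luminescence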
H69AR inhibit – blocks growth of human H69AR lung tumor cells; viability, % at 10 µM; 85,000 compounds, 6% hits; H69AR lung tumor viability, ATP luminescence, 72 h; stronger effect = lower value;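 active means viability at or below 40%; inactive means viability above 40%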;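 further: multidrug resistant small cell line overexpressing MRP-1 efflux transporter; 100% = mean luminescence of untreated control wells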
HUVEC prolif 384 – blocks proliferation of human endothelial cells; HUVEC proliferation, CellTiter-Glo luminescence, 72 h; stronger effect = lower value; viability, % at 10 µM (by protocol); 86,000 compounds, 1.1% hits; AID 648;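 active means viability at or below 30%; inactive means viability above 30%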;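 further: 100% = median luminescence of DMSO-only cell control wells on each plate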
The depositor's hits bear a star.

Cc1cc(C)n(-c2nc(Nc3ccccc3)nc(-n3nc(C)cc3C)n2)n1 was read as PTEN del growth 96.7, HCT116 bCat-KO 92.4, Lung fibro prol 99.0, H69AR inhibit 96.7 and HUVEC prolif 384 90.5.
`CCOC(=O)C1=C(C)N=c2s/c(=C3\C(=O)Nc4ccccc43)c(=O)n2C1c1ccc2c(c1)OCO2` (stereo not drawn) gave PTEN del growth 90.6, HCT116 bCat-KO 86.7, Lung fibro prol 91.3, H69AR inhibit 27.1* and HUVEC prolif 384 72.5.
NC(=O)CC[C@@H]1NC(=O)[C@@H]2CCCN2C(=O)c2cc([N+](=O)[O-])cc(I)c2NCCC[C@@H](C(N)=O)NC1=O was read as PTEN del growth 105.3 and HCT116 bCat-KO 95.3.
For O=C(N/N=C/c1ccc(O)cc1)/C(=C/c1ccccc1)CCO the results were PTEN del growth 95.1 and HCT116 bCat-KO 88.1.
`CN(C)c1ccc(/C=[N+](\[O-])C(C)(C)/C=N/O)cc1` gave PTEN del growth 94.6, HCT116 bCat-KO 89.0, H69AR inhibit 29.8* and HUVEC prolif 384 96.6.
For CCOc1ccc(NC(=O)CCN2CCN(c3ccccc3F)CC2)cc1 the results were PTEN del growth 44.1, HCT116 bCat-KO 42.6, Lung fibro prol 92.7, H69AR inhibit 24.5* and HUVEC prolif 384 70.8.
For COCC(C)n1c(C)cc(C(=O)COC(=O)c2c(NC(C)=O)sc(C)c2C)c1C (stereo not drawn) the results were Lung fibro prol 62.1, H69AR inhibit 3.2* and HUVEC prolif 384 30.9.
For CCc1cc2ccc(C)cc2nc1SCC(=O)N1CCN(C(=O)c2ccco2)CC1 the results were PTEN del growth 78.0, HCT116 bCat-KO 72.4, Lung fibro prol 95.4, H69AR inhibit 36.3* and HUVEC prolif 384 86.2.
For CC(C)OC(=O)/C(=C/c1cccnc1)NC(=O)c1ccccc1 the results were PTEN del growth 84.8 and HCT116 bCat-KO 93.1.
For C=CCNC(=S)N(CC=C)C1CCS(=O)(=O)C1 (stereo not drawn) the results were PTEN del growth 103.5 and HCT116 bCat-KO 99.7.
COc1ccc(-c2nnc(SCC#CCO)o2)cc1OC was read as PTEN del growth 111.3, HCT116 bCat-KO 96.6, Lung fibro prol 97.0, H69AR inhibit 30.9* and HUVEC prolif 384 102.0.
For CCOc1cccc(-c2csc(C3COc4ccccc4O3)n2)c1 (stereo not drawn) the results were PTEN del growth 96.9 and HCT116 bCat-KO 95.5.
Screening CN(C(=S)Nc1ccc(F)cc1)C1(c2ccccc2Cl)CCCCC1=O (stereo not drawn) returned PTEN del growth 78.6, HCT116 bCat-KO 92.0, Lung fibro prol 94.7, H69AR inhibit 94.0 and HUVEC prolif 384 90.5.
`N=C1C(c2nc3ccccc3[nH]2)=C(O)CN1c1ccccc1` gave PTEN del growth 70.5, HCT116 bCat-KO 78.2, Lung fibro prol 94.4, H69AR inhibit 32.5* and HUVEC prolif 384 94.4.
COc1cc(Cc2ccc(N)c(OC)c2)ccc1N was read as PTEN del growth 94.2 and HCT116 bCat-KO 90.9.
Screening Cc1ccc(Cl)cc1N1CCN(C(=O)c2cn(C)c(=O)c3c2c2ccccc2n3C)CC1 returned PTEN del growth 1.3*, HCT116 bCat-KO 1.4*, Lung fibro prol 55.4, H69AR inhibit 3.4* and HUVEC prolif 384 33.3.
`O=C(NCc1cccnc1)c1ccc(COc2ccc3c(c2)CCC3)o1` gave PTEN del growth 64.5, HCT116 bCat-KO 74.8, Lung fibro prol 95.1, H69AR inhibit 6.4* and HUVEC prolif 384 81.0.
CC(=O)NCC(=O)OC(C(=O)c1ccccc1)c1ccc(Cl)cc1 (stereo not drawn) was read as PTEN del growth 100.4 and HCT116 bCat-KO 96.4.
`O=C(NCC(c1cccs1)N1CCOCC1)c1ccccc1NS(=O)(=O)c1ccc(Br)cc1` (stereo not drawn) gave PTEN del growth 32.5 and HCT116 bCat-KO 30.9.
Screening C=CCN1C(=O)/C(=C/c2ccc(N(C)C)cc2)S/C1=N\c1nnc(CC)s1 returned PTEN del growth 73.4, HCT116 bCat-KO 76.1, Lung fibro prol 86.5, H69AR inhibit 26.4* and HUVEC prolif 384 63.3.
For O=C(CNC(=O)c1ccc(S(=O)(=O)N2CCCC2)cc1)N/N=C/c1c(Cl)cccc1Cl the results were PTEN del growth 75.8 and HCT116 bCat-KO 65.0.
`Cc1ccc(S(=O)(=O)N(C)CC(=O)OCC(=O)c2c(N)n(C)c(=O)n(C)c2=O)cc1` gave PTEN del growth 96.7 and HCT116 bCat-KO 90.5.
`CCN(CC)CCNC1=NCCn2c1cc1cc(OC)ccc12` gave PTEN del growth 45.2, HCT116 bCat-KO 49.9, Lung fibro prol 80.7, H69AR inhibit 51.9 and HUVEC prolif 384 83.3.
Cc1ccc(C(=O)Oc2ccc(Cl)c3cccnc23)cc1[N+](=O)[O-] was read as PTEN del growth 9.7 and HCT116 bCat-KO 4.5*.
Screening Nc1c(C(=O)NCc2ccco2)c2nc3ccccc3nc2n1CCc1ccccc1F returned PTEN del growth 71.8, HCT116 bCat-KO 76.8, Lung fibro prol 94.9, H69AR inhibit 26.9* and HUVEC prolif 384 79.2.
`Fc1ccc(-c2ccc(/C=N\n3cnnc3)o2)cc1Cl` gave PTEN del growth 97.4 and HCT116 bCat-KO 103.2.
CC(=O)Nc1ccc(S(=O)(=O)N2CCOCC2)cc1 was read as PTEN del growth 94.0, HCT116 bCat-KO 89.8, Lung fibro prol 112.9, H69AR inhibit 94.7 and HUVEC prolif 384 103.0.
Screening CS(=O)(=O)N1CCN(c2ccc(Cl)cc2[N+](=O)[O-])CC1 returned PTEN del growth 94.0 and HCT116 bCat-KO 97.9.
Screening O=C1OC(c2ccccc2)c2ccc3ccccc3c21 (stereo not drawn) returned PTEN del growth 86.6 and HCT116 bCat-KO 90.6.
Screening Cc1ccc(-c2csc3ncnc(Sc4nnc(CN5CCCCCC5=O)o4)c23)cc1 returned PTEN del growth 1.7*, HCT116 bCat-KO 1.9*, Lung fibro prol 31.3*, H69AR inhibit -0.2* and HUVEC prolif 384 60.7.
Cc1cccc(NC(=O)CNC(=O)COc2ccc(-c3ccc(C#N)cc3)cc2)c1C was read as PTEN del growth 58.1 and HCT116 bCat-KO 68.6.
`Cc1oc(-c2cccc(Cl)c2)nc1CN1CCC(C(=O)N2CCN(c3ccccc3F)CC2)CC1` gave Lung fibro prol 86.2, H69AR inhibit 5.8* and HUVEC prolif 384 15.7*.
Screening O=C(CCl)N(c1ccccc1)c1c[nH]c2ccccc12 returned PTEN del growth 1.3*, HCT116 bCat-KO 1.9*, Lung fibro prol 1.7*, H69AR inhibit 0.4* and HUVEC prolif 384 6.9*.
COc1ccc(-c2cc(-c3cccs3)c(C#N)c(SCC(=O)NCc3ccccc3OC)n2)cc1 was read as PTEN del growth 6.5, HCT116 bCat-KO 10.4, Lung fibro prol 48.6*, H69AR inhibit 11.4* and HUVEC prolif 384 45.4.
`O=[N+]([O-])c1ccc(C2CCCC/C2=N\OCc2cccc(F)c2)c([N+](=O)[O-])c1` (stereo not drawn) gave PTEN del growth 57.6 and HCT116 bCat-KO 73.3.
For COc1ccc(OC)c(C(=O)CSc2nnc(-c3ccc(OC)c(OC)c3)o2)c1 the results were PTEN del growth 88.7, HCT116 bCat-KO 85.6, Lung fibro prol 30.3*, H69AR inhibit 84.4 and HUVEC prolif 384 67.4.
CC(C)C[C@H](N)c1nnc(S(=O)(=O)Cc2ccc(F)cc2)o1 was read as PTEN del growth 91.2, HCT116 bCat-KO 87.9, Lung fibro prol 67.5, H69AR inhibit 5.9* and HUVEC prolif 384 100.1.
